According to ChEMBL document CHEMBL1649122, “Abc1p is a multidrug efflux transporter that tips the balance in favor of innate azole resistance in Candida krusei” (2009):
≈ marks a conversion by molar mass, not a printed value. Calls of active or inactive are those of the source. The rule behind the calls is not given here.

Experiments:
[1] = target: ATP binding cassette transporter Abc1p (Issatchenkia orientalis) (UniProt Q09GQ4); experiment: Inhibition of Candida krusei ABC1 expressed in Saccharomyces cerevisiae isolate ADdelta at 19 nM; settings: Pichia kudriavzevii
Summary of the method: (§1)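 Agarose disk-diffusion test of S. cerevisiae AD overexpressing C. krusei Abc1p, with the parent AD strain as comparison. Cells were pregrown from YPD overnight into CSM to mid-log at 30°C. They were seeded at OD600 0.008 in CSM with 0.6% agarose, overlaid on CSM agar (pH 7.0). Paper disks carrying set nmol amounts of xenobiotic were applied, and plates were incubated at 30°C for 48 h before reading growth inhibition zones.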

[2] = target: ATP binding cassette transporter Abc1p (Issatchenkia orientalis) (UniProt Q09GQ4); experiment: Inhibition of Candida krusei B2399 Abc1p assessed as reduction of itraconazole MIC at 1 ug after 48 hrs by agarose diffusion assay; settings: Pichia kudriavzevii
[3] = target: ATP binding cassette transporter Abc1p (Issatchenkia orientalis) (UniProt Q09GQ4); experiment: Inhibition of Candida krusei IF011 Abc1p assessed as reduction of itraconazole MIC at 1 ug after 48 hrs by agarose diffusion assay; settings: Pichia kudriavzevii
[4] = target: ATP binding cassette transporter Abc1p (Issatchenkia orientalis) (UniProt Q09GQ4); experiment: Inhibition of Candida krusei Abc1g expressed in Saccharomyces cerevisiae isolate ADdelta assessed as reduction of itraconazole MIC at 2.5 ug/ml after 48 hrs by checkerboard susceptibility assay; settings: Pichia kudriavzevii
Summary of the method: (§2)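 Checkerboard liquid microdilution in CSM (pH 7.0). FLC or ITC MICs of AD/CkABC1g or C. krusei B2399 were measured across a range of milbemycin concentrations. Interaction was expressed as fractional inhibitory concentration index (FICI).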

[5] = target: ATP binding cassette transporter Abc1p (Issatchenkia orientalis) (UniProt Q09GQ4); experiment: Inhibition of Candida krusei Abc1p expressed in Saccharomyces cerevisiae isolate AD assessed as reduction of itraconazole MIC at 1 ug after 48 hrs by agarose diffusion assay; settings: Pichia kudriavzevii
[6] = target: ATP binding cassette transporter Abc1p (Issatchenkia orientalis) (UniProt Q09GQ4); experiment: Inhibition of Candida krusei Abc1g expressed in Saccharomyces cerevisiae isolate ADdelta assessed as reduction of fluconazole MIC at 2.5 ug/ml after 48 hrs by checkerboard susceptibility assay; settings: Pichia kudriavzevii; summary of the method: as §2
[7] = target: ATP binding cassette transporter Abc1p (Issatchenkia orientalis) (UniProt Q09GQ4); experiment: Inhibition of Candida krusei B2399 Abc1p assessed as reduction of itraconazole MIC at 2.5 ug/ml after 48 hrs by checkerboard susceptibility assay; settings: Pichia kudriavzevii; summary of the method: as §2
[8] = target: ATP binding cassette transporter Abc1p (Issatchenkia orientalis) (UniProt Q09GQ4); experiment: Inhibition of Candida krusei B2399 Abc1p assessed as reduction of fluconazole MIC at 2.5 ug/ml after 48 hrs by checkerboard susceptibility assay; settings: Pichia kudriavzevii; summary of the method: as §2
[9] = target: ATP binding cassette transporter Abc1p (Issatchenkia orientalis) (UniProt Q09GQ4); experiment: Inhibition of Candida krusei ABC1 expressed in Saccharomyces cerevisiae isolate ADdelta at 87 nM; settings: Pichia kudriavzevii; summary of the method: as §1
Pichia kudriavzevii [10] = experiment: Antimicrobial activity against Candida krusei NZCDC 89.021 after 48 hrs by CLSI method; format: functional; settings: NZCDC 89.021, 48 h
Summary of the method: (§3)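 Azole MICs were determined by the CLSI M27-A2 broth microdilution reference method. They were interpreted against the CLSI breakpoints. Strains were maintained in YPD medium (1% yeast extract, 2% peptone, 2% glucose).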

Pichia kudriavzevii [11] = experiment: Antimicrobial activity against Candida krusei B2399 after 48 hrs by liquid microdilution assay; format: functional; settings: B2399, 48 h
Summary of the method: (§4)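 Liquid broth microdilution susceptibility assay in CSM medium at pH 7.0, which was also the medium used for the expression studies. Fungal strains were maintained in YPD. The S. cerevisiae test strains carry C. krusei ABC1 or fungal ERG11 alleles integrated at the chromosomal PDR5 locus.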

Pichia kudriavzevii [12] = experiment: Antimicrobial activity against Candida krusei NZCDC 89.021 after 48 hrs by liquid microdilution assay; format: functional; settings: NZCDC 89.021, 48 h; summary of the method: as §4
[13] = target: ATP binding cassette transporter Abc1p (Issatchenkia orientalis) (UniProt Q09GQ4); experiment: Inhibition of Candida krusei […] expressed in Saccharomyces cerevisiae isolate ADdelta assessed as fractional inhibitory concentration index at 2.5 ug/ml after 48 hrs by checkerboard susceptibility assay; settings: Pichia kudriavzevii
Summary of the method: (§5)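 Checkerboard susceptibility assay combining the Abc1p inhibitor with FLC or ITC. MICs were determined at various inhibitor concentrations. The fractional inhibitory concentration index was calculated for each combination.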

Pichia kudriavzevii [14] = experiment: Antimicrobial activity against Candida krusei NZCDC 89.102 after 48 hrs by CLSI method; format: functional; summary of the method: as §3
Saccharomyces cerevisiae [15] = experiment: Fold resistant, ratio of MIC for Saccharomyces cerevisiae isolate ADdelta overexpressing Saccharomyces cerevisiae ERG11 to MIC for Saccharomyces cerevisiae isolate ADdelta overexpressing Abc1p; format: functional
Summary of the method: (§6)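 Fold resistance is the ratio of azole MICs between S. cerevisiae overexpressing strains. The MICs were measured by liquid broth microdilution in CSM medium at pH 7.0. The ERG11 or ABC1 constructs are integrated at the PDR5 locus.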

Pichia kudriavzevii [16] = experiment: Antimicrobial activity against Candida krusei NZCDC 89.102 after 48 hrs by liquid microdilution assay; format: functional; settings: NZCDC 89.102, 48 h; summary of the method: as §4
Saccharomyces cerevisiae [17] = experiment: Fold resistant, ratio of MIC for Saccharomyces cerevisiae isolate ADdelta overexpressing Candida albicans ERG11A to MIC for Saccharomyces cerevisiae isolate ADdelta overexpressing Abc1p; format: functional; summary of the method: as §6
Saccharomyces cerevisiae [18] = experiment: Fold resistant, ratio of MIC for Saccharomyces cerevisiae isolate ADdelta overexpressing Candida krusei ERG11g to MIC for Saccharomyces cerevisiae isolate ADdelta overexpressing Abc1p; format: functional; summary of the method: as §6
Pichia kudriavzevii [19] = experiment: Antimicrobial activity against Candida krusei NZCDC 89.221 after 48 hrs by liquid microdilution assay; format: functional; settings: NZCDC 89.221, 48 h; summary of the method: as §4
Saccharomyces cerevisiae [20] = experiment: Antimicrobial activity against Saccharomyces cerevisiae isolate ADdelta overexpressing Candida albicans ERG11A after 48 hrs by liquid microdilution assay; format: functional; summary of the method: as §4
Pichia kudriavzevii [21] = experiment: Antimicrobial activity against Candida krusei NZCDC 89.221 after 48 hrs by CLSI method; format: functional; summary of the method: as §3
Saccharomyces cerevisiae [22] = experiment: Fold resistant, ratio of MIC for Saccharomyces cerevisiae isolate ADdelta overexpressing Candida krusei ERG11C to MIC for Saccharomyces cerevisiae isolate ADdelta overexpressing Abc1p; format: functional; summary of the method: as §6
Pichia kudriavzevii [23] = experiment: Antimicrobial activity against Candida krusei NZCDC 90.147 after 48 hrs by CLSI method; format: functional; summary of the method: as §3
Pichia kudriavzevii [24] = experiment: Antimicrobial activity against Candida krusei B2399 after 48 hrs by CLSI method; format: functional; settings: B2399, 48 h; summary of the method: as §3
[25] = target: ATP binding cassette transporter Abc1p (Issatchenkia orientalis) (UniProt Q09GQ4); experiment: Inhibition of Candida krusei B2399 Abc1p assessed as fractional inhibitory concentration index at 2.5 ug/ml after 48 hrs by checkerboard susceptibility assay; settings: Pichia kudriavzevii; summary of the method: as §5
Pichia kudriavzevii [26] = experiment: Antimicrobial activity against Candida krusei NZCDC 90.147 after 48 hrs by liquid microdilution assay; format: functional; settings: NZCDC 90.147, 48 h; summary of the method: as §4
[27] = target: ATP binding cassette transporter Abc1p (Issatchenkia orientalis) (UniProt Q09GQ4); experiment: Inhibition of Candida krusei ABC1 expressed in Saccharomyces cerevisiae isolate ADdelta at 0.36 nM; settings: Pichia kudriavzevii; summary of the method: as §1
Saccharomyces cerevisiae [28] = experiment: Antimicrobial activity against Saccharomyces cerevisiae isolate AD overexpressing Candida krusei ERG11C after 48 hrs by liquid microdilution assay; format: functional; summary of the method: as §4
Pichia kudriavzevii [29] = experiment: Increase in ERG11 mRNA expression in Candida krusei B2399 at 2 times MIC concentration after 1 hr by hot-phenol extraction based Northern blotting; format: functional, organism-based
Summary of the method: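 Logarithmically grown C. krusei B2399 was exposed to azole for 60 min (2x MIC for VRC, MCZ and ITC; 1x MIC for FLC) alongside an untreated control. Total RNA was extracted with hot phenol, and 10 µg was run on 1.2% denaturing agarose. It was Northern blotted and probed with a radiolabeled ERG11 fragment. ACT1 mRNA served as internal control, with EtBr-stained rRNA showing loading.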

Pichia kudriavzevii [30] = experiment: Antimicrobial activity against Candida krusei IFO0011 after 48 hrs by liquid microdilution assay; format: functional; settings: IFO0011, 48 h; summary of the method: as §4
Saccharomyces cerevisiae [31] = experiment: Antimicrobial activity against Saccharomyces cerevisiae isolate ADdelta overexpressing Abc1p after 48 hrs by liquid microdilution assay; format: functional; summary of the method: as §4
Saccharomyces cerevisiae [32] = experiment: Antimicrobial activity against Saccharomyces cerevisiae isolate ADdelta overexpressing Candida krusei ERG11g after 48 hrs by liquid microdilution assay; format: functional; summary of the method: as §4
Pichia kudriavzevii [33] = experiment: Antimicrobial activity against Candida krusei IFO0011 after 48 hrs by CLSI method; format: functional; settings: IFO0011, 48 h; summary of the method: as §3
Saccharomyces cerevisiae [34] = experiment: Antimicrobial activity against Saccharomyces cerevisiae isolate ADdelta overexpressing Saccharomyces cerevisiae ERG11 after 48 hrs by liquid microdilution assay; format: functional; summary of the method: as §4
[35] = target: ATP binding cassette transporter Abc1p (Issatchenkia orientalis) (UniProt Q09GQ4); experiment: Inhibition of Candida krusei ABC1 expressed in Saccharomyces cerevisiae isolate ADdelta at 0.37 nM; settings: Pichia kudriavzevii

Q: Which Activity [1] does the source give for `Nc1nc(=O)[nH]cc1F` here?
A: inactive

Q: For `C/C=C(\C)C(=O)OCC1=C[C@H]2C(=O)O[C@H]3C[C@@H](C/C=C(\C)C[C@@H](C)/C=C/C=C4\CO[C@H]([C@@H]1O)[C@@]42O)O[C@@]1(CC[C@H](C)[C@@H](C)O1)C3`, which Activity [2] is on record?
A: Active

Q: And the Activity [3]?
A: Active

Q: What about the Activity [4] of the same molecule?
A: Active

Q: What about the Activity [5] of the same molecule?
A: Active

Q: And the Activity [6]?
A: Active

Q: What about the MIC [7] of the same molecule?
A: 0.125 µg/mL

Q: What about the MIC [8] of the same molecule?
A: 64 µg/mL

Q: For `C[C@@H]1[C@H](O)[C@@H](C)/C=C/C=C/C=C/C=C/C=C/C=C/C=C/[C@H](O[C@@H]2O[C@H](C)[C@@H](O)[C@H](N)[C@@H]2O)C[C@@H]2O[C@](O)(C[C@@H](O)C[C@@H](O)[C@H](O)CC[C@@H](O)C[C@@H](O)CC(=O)O[C@H]1C)C[C@H](O)[C@H]2C(=O)O`, which Activity [9] is on record?
A: inactive

Q: What does the source list for `CCC(C)n1ncn(-c2ccc(N3CCN(c4ccc(OCC5COC(Cn6cncn6)(c6ccc(Cl)cc6Cl)O5)cc4)CC3)cc2)c1=O` (centres undefined) [ITRACONAZOLE]?
A: MIC (Pichia kudriavzevii [10]): 0.25 µg/mL (≈ 0.354 µM); MIC (Pichia kudriavzevii [11]): 0.5 µg/mL (≈ 0.709 µM); MIC (Pichia kudriavzevii [12]): 1 µg/mL (≈ 1.42 µM); fractional inhibitory concentration index (FICI) [13]: 0.104; MIC (Pichia kudriavzevii [14]): 0.25 µg/mL (≈ 0.354 µM); ratio (Saccharomyces cerevisiae [15]): 8; MIC (Pichia kudriavzevii [16]): 2 µg/mL (≈ 2.83 µM); ratio (Saccharomyces cerevisiae [17]): 4; ratio (Saccharomyces cerevisiae [18]): 128; MIC (Pichia kudriavzevii [19]): 1 µg/mL (≈ 1.42 µM); MIC (Saccharomyces cerevisiae [20]): 0.125 µg/mL (≈ 0.177 µM); MIC (Pichia kudriavzevii [21]): 0.125 µg/mL (≈ 0.177 µM); ratio (Saccharomyces cerevisiae [22]): 2; MIC (Pichia kudriavzevii [23]): 0.25 µg/mL (≈ 0.354 µM); MIC (Pichia kudriavzevii [24]): 0.25 µg/mL (≈ 0.354 µM); fractional inhibitory concentration index (FICI) [25]: 0.298; MIC (Pichia kudriavzevii [26]): 1 µg/mL (≈ 1.42 µM); Activity [27]: inactive; MIC (Saccharomyces cerevisiae [28]): 0.063 µg/mL (≈ 0.0893 µM); Activity (Pichia kudriavzevii [29]): Active; MIC (Pichia kudriavzevii [30]): 1 µg/mL (≈ 1.42 µM); MIC (Saccharomyces cerevisiae [31]): 0.031 µg/mL (≈ 0.0439 µM); MIC (Saccharomyces cerevisiae [32]): 4 µg/mL (≈ 5.67 µM); MIC (Pichia kudriavzevii [33]): 0.25 µg/mL (≈ 0.354 µM); MIC (Saccharomyces cerevisiae [34]): 0.25 µg/mL (≈ 0.354 µM)

Q: What does the source list for `CC(C)=CC(=O)OCC1=C[C@H]2C(=O)O[C@H]3C[C@@H](C/C=C(\C)C[C@@H](C)/C=C/C=C4\CO[C@H]([C@@H]1O)[C@@]42O)O[C@@]1(CC[C@H](C)[C@@H](C)O1)C3`?
A: Activity [2]: Active; Activity [3]: Active; Activity [5]: Active

Q: Which Activity [35] does the source give for `C[C@@H]1C[C@@H]([C@H](O)CC2CC(=O)NC(=O)C2)C(=O)[C@@H](C)C1` here?
A: Active

Q: With `CO[C@@H]1C(CO)=C[C@H]2C(=O)O[C@H]3C[C@@H](C/C=C(\C)C[C@@H](C)/C=C/C=C4\CO[C@H]1[C@@]42O)O[C@@]1(CC[C@H](C)[C@@H](C)O1)C3` as the molecule, how does the Activity [2] read?
A: Active

Q: What about the Activity [3] of the same molecule?
A: Active

Q: And the Activity [5]?
A: Active

Q: For `CO[C@@H]1C(C)=C[C@H]2C(=O)O[C@H]3C[C@@H](C/C=C(\C)C[C@@H](C)/C=C/C=C(\CO)[C@]2(O)[C@@H]1O)O[C@@]1(CC[C@H](C)[C@@H](C)O1)C3`, which Activity [2] is on record?
A: Active

Q: What about the Activity [3] of the same molecule?
A: Active

Q: What about the Activity [5] of the same molecule?
A: Active
